Experiments:
p53 binding to CBP = p53 binding to CBP (Homo sapiens, UniProt Q92793); assay: HA-CBP and Flag-p53 pull-down assay in HEK 293T cells; assay type: cell-based; conditions: HA-CBP and Flag-p53 over-expressed in 293T cells, doxorubicin treatment
Summary of the method: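 HEK 293T cells were co-transfected with HA-CBP and Flag-p53 (Fugene 6), then treated with test compound at several concentrations, with or without doxorubicin. CBP was immunoprecipitated on HA-agarose beads. Co-precipitated p53 was detected by western blot with anti-Flag antibody.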

[1] = test system: primary neonatal rat cardiomyocytes; assay: TUNEL apoptosis assay in cardiomyocytes; assay type: cell-based
Summary of the method: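 Ventricular myocytes came from 1–2-day-old Sprague-Dawley rats: trypsin overnight at 4°C, collagenase 45 min at 37°C, two preplating rounds. Cells were grown in DMEM/F12 with 10% horse serum and 5% FCS, switched after 48 h to DMEM/F12 with 1% ITS and 0.1% BSA. Doxorubicin was given 24 h ± test compound. Cells on coverslips were fixed in 4% PFA/PBS, permeabilised with 0.5% Tween 20 for 10 min, and TUNEL-labelled with FITC-nucleotide. Triplicates on three days.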

p53 [2] = assay: immunoblot of doxorubicin-treated cardiomyocytes; assay type: cell-based; conditions: primary neonatal rat cardiomyocytes
Summary of the method: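 Neonatal rat ventricular myocytes (1–2-day-old Sprague-Dawley pups) were isolated by trypsin then collagenase digestion and enriched by two preplating rounds. They were cultured in DMEM/F12 with 10% horse serum and 5% FCS, then after 48 h in DMEM/F12 with 1% ITS and 0.1% BSA. Cells were exposed to doxorubicin with or without test compound and immunoblotted for activated p53 and H2AX Ser139 phosphorylation.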

CBP/p300 = assay type: biochemical; conditions: histone H3 peptide substrate; data not shown
p53 [3] = assay: western blot analysis of doxorubicin-treated U2OS cells; assay type: cell-based, human
Summary of the method: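 U2OS cells were grown in DMEM with 10% FBS and antibiotics, then exposed 24 h to doxorubicin ± test compound (50 or 100 μM). Lysates were sonicated and cleared at 14,000 rpm for 30 min at 4°C. 30–50 μg protein was run on SDS-PAGE and moved to nitrocellulose, blocked in 5% milk/PBS, probed with primary then HRP secondary (60 min, RT), and developed by ECL.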

[4] = test system: p53-dependent p21 luciferase activity; assay: p21 luciferase assay of doxorubicin-induced p53 activation in U2OS cells; assay type: cell-based, human
U2OS cells = assay: BRDU incorporation cell cycle assay; assay type: cell-based, human
Summary of the method: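 U2OS cells in DMEM with 10% FBS were seeded at 1×10^5/ml. After 12 h, they got test compound (50 μM) with or without doxorubicin (5 μM); DMSO and untreated cells were controls. BrdU was added for the 24 h treatment. Cells were fixed, probed with anti-BrdU antibody, then peroxidase. Colour was developed with TMB, stopped, and read as OD at 450 nm.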

p53 target genes = assay: RT-PCR array analysis of p53 target genes in U2OS cells; assay type: cell-based, human
[5] = U2OS cells, 50 or 100 μM, 24 hours
[6] = nuclear extracts from U2OS cells

Sequence of p53 binding to CBP (Q92793 whole entry): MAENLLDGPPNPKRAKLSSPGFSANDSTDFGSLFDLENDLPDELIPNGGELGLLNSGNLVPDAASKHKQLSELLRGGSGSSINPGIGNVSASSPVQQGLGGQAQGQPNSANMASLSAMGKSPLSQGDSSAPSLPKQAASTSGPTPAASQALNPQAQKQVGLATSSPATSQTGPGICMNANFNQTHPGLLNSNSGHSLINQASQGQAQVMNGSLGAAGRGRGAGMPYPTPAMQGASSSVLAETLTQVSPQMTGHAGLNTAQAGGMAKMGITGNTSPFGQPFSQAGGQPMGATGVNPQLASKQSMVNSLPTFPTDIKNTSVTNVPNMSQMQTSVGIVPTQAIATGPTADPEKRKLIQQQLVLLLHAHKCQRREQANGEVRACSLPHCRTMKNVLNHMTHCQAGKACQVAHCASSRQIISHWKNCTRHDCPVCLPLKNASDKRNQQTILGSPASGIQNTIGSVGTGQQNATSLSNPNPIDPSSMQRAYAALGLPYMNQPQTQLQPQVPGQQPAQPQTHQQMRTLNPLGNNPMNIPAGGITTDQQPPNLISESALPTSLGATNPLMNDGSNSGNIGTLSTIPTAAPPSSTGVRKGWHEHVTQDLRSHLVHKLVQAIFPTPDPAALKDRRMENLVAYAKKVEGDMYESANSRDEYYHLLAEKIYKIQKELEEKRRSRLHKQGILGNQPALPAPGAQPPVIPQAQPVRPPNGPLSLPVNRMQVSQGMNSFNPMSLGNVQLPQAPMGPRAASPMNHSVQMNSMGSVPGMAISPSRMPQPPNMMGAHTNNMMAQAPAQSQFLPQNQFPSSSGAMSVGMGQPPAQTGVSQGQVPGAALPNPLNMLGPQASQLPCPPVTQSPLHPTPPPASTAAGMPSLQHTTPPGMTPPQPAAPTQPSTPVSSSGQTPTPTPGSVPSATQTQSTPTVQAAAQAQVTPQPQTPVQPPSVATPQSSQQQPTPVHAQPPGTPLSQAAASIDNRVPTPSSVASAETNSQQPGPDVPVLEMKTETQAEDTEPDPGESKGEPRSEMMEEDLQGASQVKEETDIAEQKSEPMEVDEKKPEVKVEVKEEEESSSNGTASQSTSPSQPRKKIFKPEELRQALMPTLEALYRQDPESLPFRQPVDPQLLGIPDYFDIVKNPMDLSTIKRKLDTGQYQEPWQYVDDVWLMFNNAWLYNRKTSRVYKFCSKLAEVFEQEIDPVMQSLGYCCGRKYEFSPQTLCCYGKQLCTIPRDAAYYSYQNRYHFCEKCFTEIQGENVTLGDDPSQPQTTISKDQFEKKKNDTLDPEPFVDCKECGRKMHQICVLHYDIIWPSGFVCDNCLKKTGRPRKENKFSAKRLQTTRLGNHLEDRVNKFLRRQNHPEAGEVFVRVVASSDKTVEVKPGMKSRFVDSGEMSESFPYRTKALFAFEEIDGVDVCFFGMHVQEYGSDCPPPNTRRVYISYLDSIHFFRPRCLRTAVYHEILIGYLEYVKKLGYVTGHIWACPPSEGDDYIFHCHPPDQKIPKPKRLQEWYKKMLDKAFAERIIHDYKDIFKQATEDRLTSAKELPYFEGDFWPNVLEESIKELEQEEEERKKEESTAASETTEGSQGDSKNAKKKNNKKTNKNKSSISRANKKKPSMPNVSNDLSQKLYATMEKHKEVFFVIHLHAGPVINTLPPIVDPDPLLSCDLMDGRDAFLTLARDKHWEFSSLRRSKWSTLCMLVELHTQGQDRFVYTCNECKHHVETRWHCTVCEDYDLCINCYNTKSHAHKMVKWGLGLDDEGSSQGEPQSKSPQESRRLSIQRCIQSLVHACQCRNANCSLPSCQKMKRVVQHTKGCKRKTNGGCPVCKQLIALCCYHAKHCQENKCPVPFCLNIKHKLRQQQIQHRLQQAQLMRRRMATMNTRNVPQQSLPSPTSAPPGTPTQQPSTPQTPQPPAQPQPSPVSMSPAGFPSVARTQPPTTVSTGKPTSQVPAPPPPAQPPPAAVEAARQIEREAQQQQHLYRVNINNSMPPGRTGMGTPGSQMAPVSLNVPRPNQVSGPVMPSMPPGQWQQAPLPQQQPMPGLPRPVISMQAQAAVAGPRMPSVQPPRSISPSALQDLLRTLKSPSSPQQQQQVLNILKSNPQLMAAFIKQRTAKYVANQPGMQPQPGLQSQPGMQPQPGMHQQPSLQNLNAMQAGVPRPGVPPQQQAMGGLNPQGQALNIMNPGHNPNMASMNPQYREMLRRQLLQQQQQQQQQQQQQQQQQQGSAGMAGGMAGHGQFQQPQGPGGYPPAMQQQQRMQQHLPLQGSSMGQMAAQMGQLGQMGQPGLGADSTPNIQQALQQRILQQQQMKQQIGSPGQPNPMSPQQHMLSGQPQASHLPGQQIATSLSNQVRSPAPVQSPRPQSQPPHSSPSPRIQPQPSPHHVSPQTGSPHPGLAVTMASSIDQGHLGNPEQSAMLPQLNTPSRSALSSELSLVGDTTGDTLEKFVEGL

inhibition of p53 binding to CBP (p53 binding to CBP)	direct inhibition of lysine acetyltransferase activity (CBP/p300)	IC50 ([4]; Homo sapiens, U2OS, read-out: IC50 inhibition of p53-induced p21 activation)	SMILES	toxicity of its own [1]	inhibition of doxorubicin-induced apoptosis ([1]; doxorubicin 24 hours)	doxorubicin induced p53 activation (p53 [2])	H2AX phosphorylation at Ser139 (p53 [2]; doxorubicin)	expression of p53 target genes p21, PUMA and 14-3-3s induced by doxorubicin (p53 [3]; [5])	levels of p53 protein, p53S15p and p53K382ac induced by doxorubicin (p53 [3]; [5])	level or functional phosphorylation state of ATM and CHK1 (p53 [3]; U2OS cells, doxorubicin)	H3 acetylation at Lys9 (p53 [3]; [6])	histone H3 phosphorylation at Ser10 (p53 [3]; [6])	suppression of p21 expression ([4]; U2OS cells, doxorubicin, 50 μM)	prevention of doxorubicin-induced cell cycle arrest (BRDU incorporation) (U2OS cells; 50 μM compound, doxorubicin 5 μM, U2OS cells, 24 hours)	toxicity to the cells (U2OS cells; U2OS cells, 50 μM)	doxorubicin-induced expression of p53 target genes (CCNE2, CCNG2, CDC2, CDC25A, CDKN1A, CDKN2A, GADD45A, E2F1, E2F3, PCNA, SESN1, SESN2) (p53 target genes)	decrease of BRDU incorporation (U2OS cells; doxorubicin treatment of U2OS cells)
inhibiting in a dose-dependent manner	ruled out	5 µM	Cc1cc(N=Nc2cc(S(=O)(=O)O)c(C)cc2C)c(N)cc1O [Ischemin / MS120, 5-(2-amino-4-hydroxy-5-methyl-phenylazo)-2,4-dimethyl-benzenesulfonic acid]	no toxicity of its own	effectively inhibit	able to inhibit	did not alter	significantly decreased	marked reduction	did not affect	decrease	increase	nearly completely suppresses	almost completely prevented	not toxic	differentially reduce	
			COc1cccc2c1C(=O)c1c(O)c3c(c(O)c1C2=O)C[C@@](O)(C(=O)CO)C[C@@H]3O[C@H]1C[C@H](N)[C@H](O)[C@H](C)O1 [doxorubicin, reference compound]														45%

Source: paper PMC3103858 (Chemistry & biology, 2011)
